What all share (parameters): species or system Escherichia coli
For assay [1], the target named is Growth factor receptor-bound protein 2 (Homo sapiens, UniProt P62993). The experiment in a line: Binding affinity against Growth factor receptor bound protein 2. Put shortly: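 Fluorescence polarization competition assay using human Grb2 SH2 (residues 55–152), expressed in E. coli BL21(DE3) and purified on phosphotyrosine-agarose. Compounds were serially diluted 1:2 across 1000–0.04 μM in 20 mM phosphate pH 7.4 with 100 mM NaCl, 10 mM DTT, 4% DMSO, 1 mM EDTA and 0.1% bovine γ-globulin. They were added to 1.25 µM protein premixed with 20 nM fluorescein-labelled peptide (ex 485/em 530 nm). IC50 was taken from percent tracer bound relative to vehicle, as the mean of ≥3 experiments.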

In assay [2] the target is Proto-oncogene tyrosine-protein kinase Src (Homo sapiens, UniProt P12931). The experiment in a line: Binding affinity against Src SH2 domain.
Assay [3] addresses Tyrosine-protein kinase SYK (Homo sapiens, UniProt P43405). The experiment in a line: Binding affinity against Syk protein tyrosine kinase SH2 domain.

Where only a bound is given, the exact number is not on record here.

Sequence of Proto-oncogene tyrosine-protein kinase Src (P12931 2-536 limits assumed): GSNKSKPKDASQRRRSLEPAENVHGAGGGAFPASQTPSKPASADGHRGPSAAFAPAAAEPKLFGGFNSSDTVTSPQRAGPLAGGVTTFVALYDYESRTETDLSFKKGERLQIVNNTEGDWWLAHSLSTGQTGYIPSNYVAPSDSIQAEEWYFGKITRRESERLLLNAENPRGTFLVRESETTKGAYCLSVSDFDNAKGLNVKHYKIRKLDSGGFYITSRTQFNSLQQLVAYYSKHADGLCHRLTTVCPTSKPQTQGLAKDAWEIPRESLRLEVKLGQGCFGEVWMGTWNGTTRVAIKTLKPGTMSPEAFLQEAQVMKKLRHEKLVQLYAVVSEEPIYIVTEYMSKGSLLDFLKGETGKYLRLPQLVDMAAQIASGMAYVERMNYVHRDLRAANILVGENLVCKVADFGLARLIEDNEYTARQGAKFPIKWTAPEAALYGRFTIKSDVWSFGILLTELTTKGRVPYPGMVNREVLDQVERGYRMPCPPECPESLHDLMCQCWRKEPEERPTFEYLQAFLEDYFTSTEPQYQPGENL
Sequence of Growth factor receptor-bound protein 2 (P62993 whole entry, the tested form may be a part): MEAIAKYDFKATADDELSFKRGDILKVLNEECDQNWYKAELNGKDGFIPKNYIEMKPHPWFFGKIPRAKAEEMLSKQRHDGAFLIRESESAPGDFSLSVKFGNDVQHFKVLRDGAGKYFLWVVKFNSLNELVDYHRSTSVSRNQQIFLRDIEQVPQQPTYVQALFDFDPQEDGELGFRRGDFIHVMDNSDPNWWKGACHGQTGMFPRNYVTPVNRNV

In the case of `CC(=O)N[C@@H](Cc1ccc(OP(=O)(O)O)cc1)C(=O)N[C@@H](C)c1nc(Cc2ccc(C(F)(F)F)cc2)no1`, the results for the IC50 in assay [1], in assay [2] and in assay [3] were > 500 µM, 210 µM and > 500 µM, respectively.
Take `CC(=O)N[C@@H](Cc1ccc(OP(=O)(O)O)cc1)C(=O)N[C@@H](C)c1nc(Cc2cccc(Cl)c2)no1`: the values for the IC50 in assay [2] and in assay [3] were 68 µM and > 500 µM, respectively.
Take `CC(=O)N[C@@H](Cc1ccc(OP(=O)(O)O)cc1)C(=O)N[C@@H](C)c1nc(Cc2cccc(C(F)(F)F)c2)no1`: the IC50 – broadly, the concentration that inhibits the measured activity by half – is 115 µM in assay [2] and > 500 µM in assay [3].
In the same order, the values of `CC(=O)N[C@@H](Cc1ccc(OP(=O)(O)O)cc1)C(=O)N[C@@H](CCC(N)=O)c1nc(Cc2ccc(C)cc2)no1` are 292 µM and > 500 µM.
As to `CC(=O)N[C@@H](Cc1ccc(OP(=O)(O)O)cc1)C(=O)N[C@@H](CCC(N)=O)c1nc(Cc2ccc(C(C)C)cc2)no1`, the results for the IC50 in assay [2] and in assay [3] were 96 µM and > 500 µM, respectively.
In the same order, the values of `C[C@H](NC(=O)[C@H](Cc1ccc(OP(=O)(O)O)cc1)NC(=O)Cc1ccccc1)c1nc(Cc2ccc(C(F)(F)F)cc2)no1` are 123 µM and > 500 µM.
`C[C@H](NC(=O)[C@H](Cc1ccc(OP(=O)(O)O)cc1)NC(=O)Cc1c[nH]c2ccccc12)c1nc(Cc2ccc(C(F)(F)F)cc2)no1`: the IC50 in assay [2] amounted to 62 µM; in assay [3], 433 µM.
Turning to `CC(=O)N[C@@H](Cc1ccc(OP(=O)(O)O)cc1)C(=O)N[C@@H](C)c1nc(Cc2ccc(Cl)c(Br)c2)no1`, the IC50 was 45 µM in assay [2] and > 500 µM in assay [3].
Take `COc1ccc(CC(=O)N[C@@H](Cc2ccc(OP(=O)(O)O)cc2)C(=O)N[C@@H](C)c2nc(Cc3ccc(C(F)(F)F)cc3)no2)cc1`: the IC50 in assay [2] was 87 µM; in assay [3] it was > 500 µM.
In the same order, the values of `CC(=O)N[C@@H](Cc1ccc(OP(=O)(O)O)cc1)C(=O)N[C@@H](CO)c1nc(Cc2ccc(I)cc2)no1` are 37 µM and 452 µM.
For `CC(=O)N[C@@H](Cc1ccc(OP(=O)(O)O)cc1)C(=O)N[C@@H](CO)c1nc(Cc2ccc(Br)cc2)no1` the same measures were 32 µM and > 500 µM.
For `CC(=O)N[C@@H](Cc1ccc(OP(=O)(O)O)cc1)C(=O)N[C@@H](CC(N)=O)c1nc(Cc2ccc(C(F)(F)F)cc2)no1` the same measures were > 500 µM and > 500 µM.
As for `CC(=O)N[C@@H](Cc1ccc(OP(=O)(O)O)cc1)C(=O)N[C@@H](CO)c1nc(Cc2ccc(Cl)cc2)no1`, the IC50 in assay [2] was 149 µM; in assay [3], > 500 µM.
Regarding `CC(=O)N[C@@H](Cc1ccc(OP(=O)(O)O)cc1)C(=O)N[C@@H](C)c1nc(Cc2ccc(F)cc2)no1`, the IC50 was 200 µM in assay [2] and > 500 µM in assay [3].
In the same order, the values of `C[C@H](NC(=O)[C@H](Cc1ccc(OP(=O)(O)O)cc1)NC(=O)Cc1cccs1)c1nc(Cc2ccc(C(F)(F)F)cc2)no1` are 143 µM and > 500 µM.
For `CC(=O)N[C@@H](Cc1ccc(OP(=O)(O)O)cc1)C(=O)N[C@@H](C)c1nc(Cc2ccc(I)cc2)no1` the same measures were 18 µM and 472 µM.
In the same order, the values of `C[C@H](NC(=O)[C@H](Cc1ccc(OP(=O)(O)O)cc1)NC(=O)Cc1ccc(F)c(F)c1)c1nc(Cc2ccc(C(F)(F)F)cc2)no1` are 130 µM and 397 µM.
Regarding `CC(=O)N[C@@H](Cc1ccc(OP(=O)(O)O)cc1)C(=O)N[C@@H](CO)c1nc(Cc2ccc(F)cc2)no1`, the figures for the IC50 in assay [2] and in assay [3] were 132 µM and > 500 µM, respectively.
Consider `CC[C@H](NC(=O)[C@H](Cc1ccc(OP(=O)(O)O)cc1)NC(C)=O)c1nc(Cc2ccc(C(F)(F)F)cc2)no1`, for which the concentration for half-maximal inhibition (IC50) was 98 µM in assay [2] and > 500 µM in assay [3].
For `CC(=O)N[C@@H](Cc1ccc(OP(=O)(O)O)cc1)C(=O)N[C@@H](CCC(N)=O)c1nc(Cc2ccc3ccccc3c2)no1`, the IC50 in assay [1] is 327 µM; in assay [2], 274 µM; in assay [3] it was > 500 µM.
In the case of `CC(=O)N[C@@H](Cc1ccc(OP(=O)(O)O)cc1)C(=O)N[C@@H](CCC(N)=O)c1nc(Cc2cccc3ccccc23)no1`, the results for the IC50 in assay [2] and in assay [3] were 135 µM and > 500 µM, respectively.
For `CC(=O)N[C@@H](Cc1ccc(OP(=O)(O)O)cc1)C(=O)N[C@@H](CO)c1nc(Cc2ccc(Cl)c(Cl)c2)no1`, the IC50 in assay [1] was > 500 µM; in assay [2], 75 µM; in assay [3], > 500 µM.
On to `CC(=O)N[C@@H](Cc1ccc(OP(=O)(O)O)cc1)C(=O)N[C@@H](C)c1nc(Cc2ccc(Cl)c(Cl)c2)no1`, for which the IC50 in assay [1] was > 500 µM; in assay [2] it was 72 µM; in assay [3] it was > 500 µM.
`CC(=O)N[C@@H](Cc1ccc(OP(=O)(O)O)cc1)C(=O)N[C@@H](Cc1c[nH]c2ccccc12)c1nc(Cc2ccc(C(F)(F)F)cc2)no1`: the values for the IC50 in assay [2] and in assay [3] were 92 µM and > 500 µM, respectively.
Turning to `CC(=O)N[C@@H](Cc1ccc(OP(=O)(O)O)cc1)C(=O)N[C@@H](C)c1nc(Cc2ccc(Cl)cc2)no1`, the results for the IC50 in assay [2] and in assay [3] were 66 µM and > 500 µM, respectively.
For `CC(=O)N[C@@H](Cc1ccc(OP(=O)(O)O)cc1)C(=O)N[C@@H](CO)c1nc(Cc2ccc(C(F)(F)F)cc2)no1`, the values for the IC50 in assay [1], in assay [2] and in assay [3] were > 500 µM, 282 µM and > 500 µM, respectively.
Turning to `CC(=O)N[C@@H](Cc1ccc(OP(=O)(O)O)cc1)C(=O)N[C@@H](C)c1nc(Cc2ccc(C)cc2)no1`, the IC50 in assay [2] is 65 µM; in assay [3] it was > 500 µM.
For the compound `CC(=O)N[C@@H](Cc1ccc(OP(=O)(O)O)cc1)C(=O)N[C@@H](C)c1nc(Cc2ccc3ccccc3c2)no1`, the IC50 is > 500 µM in assay [1], 64 µM in assay [2] and > 500 µM in assay [3].
Turning to `CC(=O)N[C@@H](Cc1ccc(OP(=O)(O)O)cc1)C(=O)N[C@@H](CO)c1nc(Cc2ccc3ccccc3c2)no1`, the IC50 in assay [1] was 479 µM; in assay [2], 99 µM; in assay [3], > 500 µM.
Turning to `CC(=O)N[C@@H](Cc1ccc(OP(=O)(O)O)cc1)C(=O)N[C@@H](C)c1nc(Cc2ccc(I)c(Cl)c2)no1`, the IC50 in assay [2] was determined as 50 µM; in assay [3], 464 µM.
For `C[C@H](NC(=O)[C@H](Cc1ccc(OP(=O)(O)O)cc1)NC(=O)Cc1ccc2ccccc2c1)c1nc(Cc2ccc(C(F)(F)F)cc2)no1` the same measures were 49 µM and 302 µM.
Consider `CC(=O)N[C@@H](Cc1ccc(OP(=O)(O)O)cc1)C(=O)N[C@@H](CCc1ccccc1)c1nc(Cc2ccc(Cl)c(Cl)c2)no1`, for which the IC50 in assay [1] was 340 µM; in assay [2], 60 µM; in assay [3], 250 µM.
For `O=C(Cc1ccccc1)N[C@@H](Cc1ccc(OP(=O)(O)O)cc1)C(=O)N[C@@H](CO)c1nc(Cc2ccc3ccccc3c2)no1` the same measures were 368 µM, 68 µM and > 500 µM.
For the compound `CC(=O)N[C@@H](Cc1ccc(OP(=O)(O)O)cc1)C(=O)N[C@@H](CCC(N)=O)c1nc(Cc2ccc(Cl)cc2)no1`, the IC50 in assay [2] is 205 µM; in assay [3], > 500 µM.
For `CC(=O)N[C@@H](Cc1ccc(OP(=O)(O)O)cc1)C(=O)N[C@@H](CCc1ccccc1)c1nc(Cc2ccc(C(F)(F)F)cc2)no1`, the results for the IC50 in assay [1], in assay [2] and in assay [3] were > 500 µM, 95 µM and 323 µM, respectively.
Consider `O=C(Cc1ccccc1)N[C@@H](Cc1ccc(OP(=O)(O)O)cc1)C(=O)N[C@@H](CO)c1nc(Cc2ccc(Cl)c(Cl)c2)no1`, for which the IC50 in assay [1] was 263 µM; in assay [2] it was 35 µM; in assay [3] it was > 500 µM.
In the same order, the values of `CC(=O)N[C@@H](Cc1ccc(OP(=O)(O)O)cc1)C(=O)N[C@@H](CCC(N)=O)c1nc(Cc2ccc(Cl)c(Cl)c2)no1` are 441 µM, 206 µM and > 500 µM.
For `O=C(Cc1ccccc1)N[C@@H](Cc1ccc(OP(=O)(O)O)cc1)C(=O)N[C@@H](CO)c1nc(Cc2ccc(C(F)(F)F)cc2)no1` the same measures were > 500 µM, 161 µM and 318 µM.
For the compound `CC(=O)N[C@@H](Cc1ccc(OP(=O)(O)O)cc1)C(=O)N[C@@H](C)c1nc(Cc2ccc(Br)cc2)no1`, the IC50 is 31 µM in assay [2] and > 500 µM in assay [3].
For `CC(=O)N[C@@H](Cc1ccc(OP(=O)(O)O)cc1)C(=O)N[C@@H](C)c1nc(Cc2ccc(I)c(Br)c2)no1` the same measures were 40 µM and > 500 µM.
`CC(=O)N[C@@H](Cc1ccc(OP(=O)(O)O)cc1)C(=O)N[C@@H](CCc1ccccc1)c1nc(Cc2ccc3ccccc3c2)no1`: the results for the IC50 in assay [1], in assay [2] and in assay [3] were > 500 µM, 78 µM and 288 µM, respectively.
In assay [2], `CC(=O)N[C@@H](CC(N)=O)C(=O)N[C@@H](CCC(N)=O)C(=O)N[C@@H](CC(C)C)C(=O)N[C@@H](Cc1ccc(OP(=O)(O)O)cc1)C(=O)N[C@@H](CC(N)=O)C(=O)N[C@@H](CCC(=O)O)C(=O)N[C@@H](CC(C)C)C(=O)N[C@@H](CC(N)=O)C(=O)N[C@@H](CC(C)C)C(=O)NCC(=O)N[C@@H](CCCN=C(N)N)C(=O)N[C@@H](CCCN=C(N)N)C(=O)N[C@@H](CCC(=O)O)C(=O)N[C@@H](CCC(=O)O)C(=O)N[C@@H](Cc1ccc(OP(=O)(O)O)cc1)C(=O)N[C@@H](CC(=O)O)C(=O)N[C@H](C(=O)N[C@@H](CC(C)C)C(=O)N[C@@H](CC(=O)O)C(N)=O)C(C)C` came in with an IC50 of 20 µM.
Regarding `CC(=O)N[C@@H](Cc1ccc(OP(=O)(O)O)cc1)C(=O)N[C@@H](CCC(N)=O)c1nc(Cc2cccc(Cl)c2)no1`, the figures for the IC50 in assay [2] and in assay [3] were 259 µM and > 500 µM, respectively.
For `CC(=O)N[C@@H](Cc1ccc(OP(=O)(O)O)cc1)C(=O)N[C@@H](C)c1nc(Cc2ccc(Br)c(Br)c2)no1` the same measures were 39 µM and > 500 µM.
